Experiment [1] is described as follows: Compound was tested for Cytotoxic activity by lymphocyte viability assay. Particulars: Mus musculus. The method, boiled down: (§1)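 Balb/c mouse splenocytes alone, added to wells holding dried test compound (eight dilutions, 10 to 3.33 × 10^-6 mg/mL, applied in EtOH and evaporated); culture-medium wells serve as nonspecific control. Incubated 96 h at 37 °C, 5% CO2, then MTT added; formazan dissolved in 2-propanol and absorbance read at 570 nm.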

Experiment [2] in a line: Non cytotoxic IM activity index which is the ratio of IC50 of LcV to IC50 of MLR. The format is functional.
For experiment [3], the species on record is Mus musculus. As to the kind of experiment: (§2) Compound was tested for Immunosuppression activity by mixed lymphocyte reaction (MLR) in murine splenocytes of mice. It is filed as functional. The method, boiled down:
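Two-way MLR: Balb/c and C57Bl/6 splenocytes combined in wells holding dried compound (eight dilutions, 10 to 3.33 × 10^-6 mg/mL, applied in EtOH and evaporated; duplicates). Incubated 96 h at 37 °C, 5% CO2, then pulsed 15 h with [3H]thymidine. Incorporated label counted after glass-fibre filtration. Proliferation expressed as percent of control; IC50 interpolated.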

For experiment [4], the species on record is Mus musculus. The experiment is described as §2. It is filed as functional, organism-based. The method, boiled down:
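Two-way mixed lymphocyte reaction using splenocytes from Balb/c and C57Bl/6 mice, combined in equal volumes. Compounds were dissolved in absolute EtOH and tested at eight dilutions from 10 to 3.33 × 10^-6 mg/mL, in duplicate, with the solvent dried onto the wells. Cultures ran 96 h at 37 °C in 5% CO2, then were pulsed 15 h with [3H]thymidine. Incorporation was counted by scintillation; IC50 was interpolated from % proliferation relative to control.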

A short description of experiment [5]: Compound was tested for Cytotoxic activity by lymphocyte viability assay. Particulars: Mus musculus. Summed up:
as §1

Among the data in ChEMBL document CHEMBL1129241, “Immunosuppressive cyclolignans” (J Med Chem, 1996) are IC50 and Selectivity index values, retold here.

Structures are written as SMILES. ≈ marks a conversion by molar mass, not a printed value.

As a reminder, the IC50 is the concentration at which inhibition is half-maximal. Higher therefore signals a need for much substance. Consider `COc1cc([C@@H]2c3cc4c(cc3C[C@H]3COC(=O)[C@@H]32)OCO4)cc(OC)c1O` [4'-DEMETHYLDEOXYPODOPHYLLOTOXIN], for which the IC50 in experiment [1] amounted to 11.5 µg/mL (≈ 29.9 µM); in the experiment filed under Mus musculus [3], 0.00281 µg/mL (≈ 0.00731 µM). For the same molecule, in experiment [2], the Selectivity index is given as 4097.
With `COC(=O)[C@@H]1[C@H](c2cc(OC)c(OC)c(OC)c2)c2cc3c(cc2C2=NN(C(C)=O)C[C@H]21)OCO3`, the results for the IC50 (in experiment [1]; in the experiment filed under Mus musculus [3]) were > 100 µg/mL and 7.68 µg/mL (≈ 15.9 µM), respectively. Besides, the Selectivity index in experiment [2] is on record as >13.
Consider `COc1cc(C2C3=C(COC3=O)Cc3cc4c(cc32)OCO4)cc(OC)c1OC` (configuration not stated), for which the IC50 is 27.5 µg/mL (≈ 69.4 µM) in experiment [1] and 0.00825 µg/mL (≈ 0.0208 µM) in the experiment listed under Mus musculus [4]. Besides, the Selectivity index in experiment [2] was >3333.
On to `COc1cc([C@@H]2c3cc4c(cc3[C@@H](O)[C@H]3COC(=O)[C@H]23)OCO4)cc(OC)c1OC` [EPIPODOPHYLLOTOXIN], for which the IC50 is > 65 µg/mL in experiment [1] and 0.229 µg/mL (≈ 0.553 µM) in the experiment listed under Mus musculus [3]. Also, the Selectivity index in experiment [2] was >284.
For `COc1cc([C@@H]2c3cc4c(cc3C(=O)[C@H]3COC(=O)[C@H]23)OCO4)cc(OC)c1O`, in that order: > 25 µg/mL, 11.8 µg/mL (≈ 29.6 µM) and >2.
For `COc1cc([C@@H]2c3cc4c(cc3C3=NN(c5ccccc5)C[C@H]3[C@@H]2COC(C)=O)OCO4)cc(OC)c1OC`, the IC50 in experiment [1] was > 100 µg/mL; in the experiment filed under Mus musculus [3], 9.29 µg/mL (≈ 17.5 µM). Moreover, in experiment [2], the Selectivity index is recorded as >11.
Consider `COc1cc(C2c3cc4c(cc3[C@@H](OC(C)=O)C3COC(=O)C23)OCO4)cc(OC)c1OC(C)=O` (some centres not stated), for which the IC50 stood at 22.8 µg/mL (≈ 47.1 µM) in experiment [1] and 0.453 µg/mL (≈ 0.935 µM) in the experiment listed under Mus musculus [4]. The Selectivity index in experiment [2] is 50.
For the molecule `COC(=O)[C@@H]1[C@H](c2cc(OC)c(OC)c(OC)c2)c2cc3c(cc2C(=O)[C@H]1CO)OCO3`, the half-inhibitory concentration (IC50) was > 25 µg/mL in experiment [1] and 1.41 µg/mL (≈ 3.17 µM) in the experiment listed under Mus musculus [3]. Moreover, the Selectivity index in experiment [2] is reported as >18.
Turning to `COC(=O)[C@@H]1[C@H](c2cc(OC)c(OC)c(OC)c2)c2cc3c(cc2C2=NN(c4ccc(C)cc4)C[C@H]21)OCO3`, the half-maximal inhibitory concentration (IC50) in experiment [1] is > 26 µg/mL; in the experiment listed under Mus musculus [3], 0.848 µg/mL (≈ 1.6 µM). Moreover, the Selectivity index in experiment [2] is listed as >31.
For the molecule `COc1cc([C@@H]2c3cc4c(c(O)c3C[C@H]3COC(=O)[C@@H]32)OCO4)cc(OC)c1OC` [BETA-PELTATIN A], the IC50 in experiment [1] is 19.7 µg/mL (≈ 47.5 µM); in the experiment filed under Mus musculus [3] it was < 0.00945 µg/mL. Further, in experiment [2], the Selectivity index was >2085.
On to `COc1cc(C2c3cc4c(cc3CC3COC(=O)C32)OCO4)cc(OC)c1OC(C)=O` (configuration not stated), for which the IC50 in experiment [1] came out at 15.8 µg/mL (≈ 37.1 µM); in the experiment listed under Mus musculus [4], 0.0718 µg/mL (≈ 0.168 µM). Moreover, the Selectivity index in experiment [2] amounted to 220.
On to `COc1cc([C@@H]2c3cc4c(c(O)c3C[C@H]3COC(=O)[C@@H]32)OCO4)cc(OC)c1O`, for which the IC50 in experiment [1] was 12.8 µg/mL (≈ 32 µM); in the experiment filed under Mus musculus [3], < 0.00495 µg/mL. In addition, in experiment [2], the Selectivity index was >2586.
For `COc1cc([C@@H]2c3cc4c(cc3C3=NOC[C@H]3[C@@H]2C(=O)O)OCO4)cc(OC)c1OC`, in that order: 30 µg/mL (≈ 70.2 µM), < 0.009 µg/mL and >3333.
`COc1cc([C@@H]2c3cc4c(cc3[C@H](O)[C@H]3COC(=O)[C@H]23)OCO4)cc(OC)c1OC` [PODOFILOX]: the 50% inhibitory concentration (IC50) in experiment [5] is 280 µg/mL (≈ 676 µM); in the experiment filed under Mus musculus [4], < 0.128 µg/mL. The Selectivity index in experiment [2] is reported as >2190.
